The nature of assay [1]: reducers of endogenous Her2 protein level, primary screen, SKBR3 breast tumor cells, AlphaScreen, ATP viability (AID 461;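 active = Her2 level under about 52% in both replicate screens, with viability over 70% of control, limit read from the data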;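 for Her2 level: lower value means less Her2 protein in the cells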;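 for viability: percent of carrier control wells set as 100% viability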). The conditions noted are these: 18-24 h, measured here: SKBR3 viability, ATP luminescence, at 10 µM. Background: Bead proximity is the source of the signal in Alpha formats.
Assay [2] addresses Receptor tyrosine-protein kinase erbB-2 (Homo sapiens) (UniProt P04626). Described as above. The note with it: 18-24 h, at 10 µM, stronger effect = lower value.
Assay [3] is described as follows: SK-BR-3 cell growth inhibitors, pilot screen, 24 h, human (AID 572;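 active = viability at or below 10% of carrier control in both of two separate runs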;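 note: compound exposure lasted between 18 and 24 h rather than exactly 24 h; 100% = carrier-treated control wells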). The note with it: SK-BR-3 viability, CellTiter-Glo luminescence, at 10 µM, stronger effect = lower value. For orientation: ATP-based viability assays read luminescence as a measure of living cells.
The nature of assay [4]: HUVEC growth inhibition – cell-based, human, primary screen (AID 575;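 active = viability at or below 30% in both replicate assays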;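 note: 100% = median of untreated cell wells with 0.1% DMSO on each plate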). The note with it: HUVEC proliferation, CellTiter-Glo luminescence, 72 h; at 10 µM; stronger effect = lower value. In short, it runs like this: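 Timing: 72 h treatment at 37 °C; material: HUVEC primary cells; technique: CellTiter-Glo luminescence measuring cellular ATP; controls: vehicle and MePR control wells; measure: percent of median DMSO-control luminescence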

Assay [5] is described as follows: growth inhibitors of H69AR lung tumor, primary screen, human, duplicate replicates (AID 580;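 active = viability at or under a set limit in both replicates, limit being median viability minus 3 SD, cut at about 48% in these data, passing the limit was not always enough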;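 note: 100% = mean luminescence of untreated wells and 0% = no signal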). The conditions noted are these: H69AR lung tumor cells viability, ATP luminescence, 72 h; at 10 µM; stronger effect = lower value.
A short description of assay [6]: reversal of MRP1-mediated doxorubicin resistance, pilot screen, H69AR cells, doxorubicin co-treatment (AID 601). The conditions noted are these: CellTiter-Glo, 72 h, at 10 µM; for differential viability (reversal): stronger effect = higher value.
Assay [7] in a line: 384-well plate pilot, post-Golgi transport modulator project, inhibition of yeast transport mutant growth (AID 636; in the data active = inhibition above about 31%). The note with it: absorbance 615 nm, about 18 h, stronger effect = higher value.
Assay [8] can be described thus: growth suppression of yeast trafficking mutant, preliminary HTS, modulators of trafficking downstream of Golgi apparatus project, 1536-format plate, OD 615 nm (AID 637; in the data active = inhibition above about 30%). The conditions noted are these: yeast transport mutant growth, absorbance 615 nm, 18 h; stronger effect = higher value.
The mark [9] stands for this setting: H69AR cells + 2 uM doxorubicin, measured here: viability with 2 uM doxorubicin, stronger effect = lower value.
The mark [10] stands for this setting: H69AR cells, compound alone cytotoxicity.

Molecules are shown by their SMILES. Calls of active or inactive are those of the source.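 Rule for the calls, unless noted: active = viability loss from added drug above about 55%, and viability with drug at most 40%, in both replicates (limit read from the data, passing the limit was not always enough); inconclusive = both conditions met in only one replicate; inactive = neither replicate meets both conditions.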

Sequence of Receptor tyrosine-protein kinase erbB-2 (Homo sapiens) (P04626 whole entry, looked up): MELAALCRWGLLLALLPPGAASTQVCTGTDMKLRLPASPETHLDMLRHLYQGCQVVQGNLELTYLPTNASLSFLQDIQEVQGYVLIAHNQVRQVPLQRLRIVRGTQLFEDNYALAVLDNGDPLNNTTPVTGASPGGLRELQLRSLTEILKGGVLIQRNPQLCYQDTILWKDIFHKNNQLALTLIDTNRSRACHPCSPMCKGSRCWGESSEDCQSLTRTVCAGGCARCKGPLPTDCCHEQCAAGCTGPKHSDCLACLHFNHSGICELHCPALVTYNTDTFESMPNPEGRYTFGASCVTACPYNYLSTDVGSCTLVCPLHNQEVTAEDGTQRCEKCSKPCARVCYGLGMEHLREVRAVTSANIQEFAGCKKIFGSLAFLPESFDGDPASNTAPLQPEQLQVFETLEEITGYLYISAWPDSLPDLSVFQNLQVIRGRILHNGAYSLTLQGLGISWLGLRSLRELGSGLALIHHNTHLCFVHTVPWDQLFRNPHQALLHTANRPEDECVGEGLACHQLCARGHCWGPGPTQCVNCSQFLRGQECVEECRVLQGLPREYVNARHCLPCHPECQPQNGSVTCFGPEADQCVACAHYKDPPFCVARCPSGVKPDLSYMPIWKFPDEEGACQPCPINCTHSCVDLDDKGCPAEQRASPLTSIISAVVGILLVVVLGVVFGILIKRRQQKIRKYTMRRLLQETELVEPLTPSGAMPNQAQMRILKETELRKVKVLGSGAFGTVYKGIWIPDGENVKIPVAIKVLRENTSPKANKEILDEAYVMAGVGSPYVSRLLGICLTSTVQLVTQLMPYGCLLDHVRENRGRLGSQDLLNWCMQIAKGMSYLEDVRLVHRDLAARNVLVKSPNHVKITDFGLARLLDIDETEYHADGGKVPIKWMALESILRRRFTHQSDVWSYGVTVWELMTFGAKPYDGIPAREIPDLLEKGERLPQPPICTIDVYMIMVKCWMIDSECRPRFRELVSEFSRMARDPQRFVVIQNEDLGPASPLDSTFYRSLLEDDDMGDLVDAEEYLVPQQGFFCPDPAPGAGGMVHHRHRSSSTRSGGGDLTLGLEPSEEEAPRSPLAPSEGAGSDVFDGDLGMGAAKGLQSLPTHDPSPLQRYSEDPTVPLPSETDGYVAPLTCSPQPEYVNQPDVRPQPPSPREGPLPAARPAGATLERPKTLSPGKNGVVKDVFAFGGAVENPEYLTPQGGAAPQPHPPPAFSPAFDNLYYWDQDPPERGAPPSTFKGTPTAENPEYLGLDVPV

As to `COC(=O)c1ccccc1S(=O)(=O)NC(=O)c1ccccc1`, the viability (in general, a read-out of living cells in per cent, often relative to untreated cells) was 107% in assay [1]; 107% (inactive) in assay [3]; 107% (inactive) in assay [4]; 88.2% (inactive) in assay [5]; 82.5% in assay [6] (setting [9]); 88.2% in assay [6] (setting [10]). Moreover, the Her2 level in assay [2] was 74% (inactive). For the same molecule, the differential viability (reversal) in assay [6] (H69AR cells + 2 uM doxorubicin) is 5.66% (inactive). For the same molecule, the inhibition (in general, the drop in the measured response relative to a control, in per cent) is -1.82% (inactive) in assay [7] and -3.81% (inactive) in assay [8].
In the case of `Cc1ccc(S(=O)(=O)N2CCC(C(=O)N3CCC[C@H]3C(=O)NCc3ccccc3)CC2)cc1`, the viability is 117% in assay [1]; 117% (inactive) in assay [3]; 101% (inactive) in assay [4]; 90.8% (inactive) in assay [5]; 96.2% in assay [6] (setting [9]); 90.8% in assay [6] (setting [10]). Also, the Her2 level in assay [2] is 103% (inactive). In assay [6] (H69AR cells + 2 uM doxorubicin), the differential viability (reversal) is -5.42% (inactive). Further, the figures for the inhibition in assay [7] and in assay [8] were -4.81% (inactive) and -0.66% (inactive), respectively.
In the case of `CC(=O)Nc1ccc(S(=O)(=O)N2CCN(C(C)CCc3ccccc3)CC2)cc1` (stereo not given), the viability in assay [1] is 74%; in assay [3] it was 74% (inactive); in assay [4], 97.8% (inactive); in assay [5], 96.6% (inactive); in assay [6] (setting [9]) it was 91.4%; in assay [6] (setting [10]) it was 96.6%. Also, in assay [2], the Her2 level was 98.5% (inactive). Also, the differential viability (reversal) in assay [6] (H69AR cells + 2 uM doxorubicin) is 5.17% (inactive). Besides, the inhibition was -4.8% (inactive) in assay [7] and -1.29% (inactive) in assay [8].
Consider `CCN(CC)c1ncc(C)c(=O)[nH]1`, for which the viability was 103% in assay [1]; 103% (inactive) in assay [3]; 105% (inactive) in assay [4]; 88.8% (inactive) in assay [5]; 94.5% in assay [6] (setting [9]); 88.8% in assay [6] (setting [10]). For the same molecule, in assay [2], the Her2 level was 106% (inactive). Also, in assay [6] (H69AR cells + 2 uM doxorubicin), the differential viability (reversal) was -5.64% (inactive). Besides, the inhibition is -3.47% (inactive) in assay [7] and 19% (inactive) in assay [8].
Turning to `Cc1n[nH]c(C)c1S(=O)(=O)N1CCN(c2ccccn2)CC1`, the viability in assay [1] is 99.5%; in assay [3], 99.5% (inactive); in assay [4], 111% (inactive); in assay [5] it was 103% (inactive); in assay [6] (setting [9]), 99.8%; in assay [6] (setting [10]), 103%. The Her2 level in assay [2] is 108% (inactive). Further, in assay [6] (H69AR cells + 2 uM doxorubicin), the differential viability (reversal) was 3.44% (inactive). The results for the inhibition in assay [7] and in assay [8] were -0.26% (inactive) and -4.29% (inactive), respectively.
As to `CCC(C)c1ccc(NC(=O)c2cccnc2)cc1` (stereo not given), the viability in assay [1] is 93%; in assay [3] it was 93% (inactive); in assay [4] it was 81.6% (inactive); in assay [5], 92.5% (inactive); in assay [6] (setting [9]) it was 87.4%; in assay [6] (setting [10]), 92.5%. Moreover, the Her2 level in assay [2] was 106% (inactive). The differential viability (reversal) in assay [6] (H69AR cells + 2 uM doxorubicin) is 5.06% (inactive). Besides, the values for the inhibition in assay [7] and in assay [8] were -0.54% (inactive) and -1.64% (inactive), respectively.
On to `O=C(NCCC1=CCCCC1)c1cc2c(s1)CS(=O)(=O)C2`, for which the viability in assay [1] is 114%; in assay [3] it was 114% (inactive); in assay [4], 85.7% (inactive); in assay [5] it was 88.5% (inactive); in assay [6] (setting [9]) it was 83.8%; in assay [6] (setting [10]) it was 88.5%. Moreover, the Her2 level in assay [2] is 93.5% (inactive). Moreover, the differential viability (reversal) in assay [6] (H69AR cells + 2 uM doxorubicin) is 4.64% (inactive). Moreover, the results for the inhibition in assay [7] and in assay [8] were -3.77% (inactive) and -3.28% (inactive), respectively.
On to `COc1ccc(-n2c(COc3cccc(C)c3)nnc2SCC(=O)NCc2ccco2)cc1`, for which the viability in assay [1] was 126%; in assay [3] it was 126% (inactive); in assay [4], 84.4% (inactive); in assay [5], 85.4% (inactive); in assay [6] (setting [9]), 95.7%; in assay [6] (setting [10]) it was 85.4%. In assay [2], the Her2 level was 91% (inactive). Further, in assay [6] (H69AR cells + 2 uM doxorubicin), the differential viability (reversal) was -10.3% (inactive). Besides, the results for the inhibition in assay [7] and in assay [8] were -2.84% (inactive) and -1.43% (inactive), respectively.
Take `CCCCC(O)(C(NC=O)C(=O)OC)C(F)(F)F` (stereo not given): the viability is 95.5% in assay [1]; 95.5% (inactive) in assay [3]; 108% (inactive) in assay [4]; 99.4% (inactive) in assay [5]; 95.7% in assay [6] (setting [9]); 99.4% in assay [6] (setting [10]). The Her2 level in assay [2] was 85% (inactive). The differential viability (reversal) in assay [6] (H69AR cells + 2 uM doxorubicin) was 3.77% (inactive). Moreover, the inhibition in assay [7] was -2.27% (inactive); in assay [8], 7.58% (inactive).
Turning to `FC(F)(F)c1nnc2ccc(NCn3nnc4ccccc43)nn12`, the viability in assay [1] is 102%; in assay [3] it was 102% (inactive); in assay [4] it was 83.1% (inactive); in assay [5] it was 92.9% (inactive); in assay [6] (setting [9]), 88%; in assay [6] (setting [10]), 92.9%. Besides, the Her2 level in assay [2] was 89.5% (inactive). Besides, in assay [6] (H69AR cells + 2 uM doxorubicin), the differential viability (reversal) is 4.94% (inactive). Also, the inhibition was -4.61% (inactive) in assay [7] and -1.75% (inactive) in assay [8].
As to `CCOc1cc(NC(=O)c2ccco2)c(OCC)cc1NC(=O)Cc1cccc(OC)c1`, the viability is 107% in assay [1]; 107% (inactive) in assay [3]; 61.2% (inactive) in assay [4]; 86.7% (inactive) in assay [5]; 86.7% in assay [6] (setting [9]); 86.7% in assay [6] (setting [10]). For the same molecule, the Her2 level in assay [2] was 99.5% (inactive). The differential viability (reversal) in assay [6] (H69AR cells + 2 uM doxorubicin) is -0.055% (inactive). Moreover, the inhibition is 0.68% (inactive) in assay [7] and -6.39% (inactive) in assay [8].
As to `COc1ccc(Cn2nnnc2C(c2cccs2)N2CCOCC2)cc1` (stereo not given), the viability in assay [1] was 105%; in assay [3], 105% (inactive); in assay [4], 90.9% (inactive); in assay [5], 109% (inactive); in assay [6] (setting [9]), 111%; in assay [6] (setting [10]), 109%. Also, the Her2 level in assay [2] is 123% (inactive). The differential viability (reversal) in assay [6] (H69AR cells + 2 uM doxorubicin) is -1.24% (inactive). In addition, the inhibition is 3.16% (inactive) in assay [7] and 5.33% (inactive) in assay [8].
Consider `CC(=O)N1CCN=C1SCc1c(F)cccc1Cl`, for which the viability is 102% in assay [1]; 102% (inactive) in assay [3]; 73.1% (inactive) in assay [4]; 78.8% (inactive) in assay [5]; 83.8% in assay [6] (setting [9]); 78.8% in assay [6] (setting [10]). Moreover, the Her2 level in assay [2] is 105% (inactive). For the same molecule, the differential viability (reversal) in assay [6] (H69AR cells + 2 uM doxorubicin) was -5.06% (inactive). Moreover, the inhibition is 3.85% (inactive) in assay [7] and -1% (inactive) in assay [8].
Take `CCOC(=O)C1=C(C)N=c2s/c(=C\c3cccn3C)c(=O)n2C1c1cccc(OC)c1OC` (stereo not given): the viability in assay [1] was 89%; in assay [3], 89% (inactive); in assay [4] it was 75.7% (inactive); in assay [5], 87.4% (inactive); in assay [6] (setting [9]), 89%; in assay [6] (setting [10]) it was 87.4%. Also, the Her2 level in assay [2] was 87% (inactive). The differential viability (reversal) in assay [6] (H69AR cells + 2 uM doxorubicin) is -1.62% (inactive). The figures for the inhibition in assay [7] and in assay [8] were -1.56% (inactive) and -2.13% (inactive), respectively.
In the case of `O=S(=O)(c1ccc2ccccc2c1)N1CCCCC1`, the viability in assay [1] is 102%; in assay [3] it was 102% (inactive); in assay [4], 78% (inactive); in assay [5], 80.8% (inactive); in assay [6] (setting [9]), 75.1%; in assay [6] (setting [10]), 80.8%. Further, in assay [2], the Her2 level was 82.5% (inactive). In assay [6] (H69AR cells + 2 uM doxorubicin), the differential viability (reversal) was 5.72% (inactive). Besides, the inhibition in assay [7] was -1.95% (inactive); in assay [8], -8.67% (inactive).
`Cc1cc(NC(=O)NC(=O)c2cccc(OC(F)(F)C(F)F)c2)n[nH]1`: the viability was 99.5% in assay [1]; 99.5% (inactive) in assay [3]; 80.4% (inactive) in assay [4]; 85.2% (inactive) in assay [5]; 98% in assay [6] (setting [9]); 85.2% in assay [6] (setting [10]). Further, in assay [2], the Her2 level was 94% (inactive). In addition, the differential viability (reversal) in assay [6] (H69AR cells + 2 uM doxorubicin) was -12.8% (inactive). In addition, the results for the inhibition in assay [7] and in assay [8] were -3.73% (inactive) and 20% (inactive), respectively.

Values taken from PubChem BioAssay.
